Results as given in ChEMBL document CHEMBL4265992, “Noncovalent Inhibitors of Mosquito Acetylcholinesterase 1 with Resistance-Breaking Potency” (J Med Chem, 2018).
The source made the active and inactive calls. The rule behind the calls is not given here.

How the values were obtained:
[1] = target: Acetylcholinesterase (Aedes aegypti, UniProt Q6A2E2); experiment: Inhibition of recombinant Aedes aegypti AChE1 expressed in sf9 insect cells using acetylthiocholine iodide as substrate measured over 60 secs by Ellman assay
Procedure, shortened: (§1)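 Enzyme source: secreted, non-purified recombinant protein in growth medium. Ellman assay at 30 °C in 0.1 M phosphate buffer pH 7.4 containing 0.2 mM DTNB and 1 mM acetylthiocholine iodide. Absorbance at 412 nm was followed over 60 s after substrate addition, immediately after inhibitor. Activity was expressed relative to the mean slope of eight uninhibited controls per plate.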

[2] = target: Acetylcholinesterase (Anopheles gambiae, UniProt Q869C3); experiment: Inhibition of recombinant Anopheles gambiae AChE1 expressed in sf9 insect cells using acetylthiocholine iodide as substrate measured over 60 secs by Ellman assay; procedure, shortened: as §1
[3] = target: T1, Acetylcholinesterase (Homo sapiens, UniProt P22303); experiment: Inhibition of recombinant human AChE using acetylthiocholine iodide as substrate measured over 60 secs by Ellman assay; procedure, shortened: as §1
[4] = Selectivity ratio of IC50 for recombinant human AChE to IC50 for recombinant Anopheles gambiae AChE1
Procedure, shortened: (§2)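 Ratio = IC50 for hAChE divided by the higher of the IC50 values for AaAChE1 and AgAChE1. All IC50 values came from the Ellman assay with secreted recombinant enzymes.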

[5] = Selectivity ratio of IC50 for recombinant human AChE to IC50 for recombinant Aedes aegypti AChE1; procedure, shortened: as §2
[6] = target: Acetylcholinesterase (Anopheles gambiae, UniProt Q869C3, G122S); experiment: Inhibition of recombinant Anopheles gambiae AChE1 G122S mutant expressed in sf9 insect cells using acetylthiocholine iodide as substrate measured over 60 secs by Ellman assay; procedure, shortened: as §1
[7] = system: Aedes aegypti; experiment: Insecticidal activity against topically dosed female adult Aedes aegypti assessed as mortality measured after 24 hrs; format: functional
Procedure, shortened: (§3)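 Mosquitoes were reared at 27–28 °C, ~80% humidity, on a 12/12 h light cycle. Insects were chilled on a −20 °C plate. 0.1 µl of compound in acetone was applied to the upper pronotum. Negative control was acetone alone. Afterwards mosquitoes were given glucose and kept in the insectary. Mortality was scored at 24 h, Abbott-corrected when control mortality exceeded 5%. Runs with control mortality ≥20% were discarded.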

[8] = target: T1, Acetylcholinesterase; experiment: Inhibition of recombinant human AChE at 1 mM using acetylthiocholine iodide as substrate measured over 60 secs by Ellman assay; conditions: 1 min, 1000 µM
[9] = target: Acetylcholinesterase (Aedes aegypti) (UniProt Q6A2E2); experiment: Inhibition of recombinant Aedes aegypti AChE1 expressed in sf9 insect cells at 1 mM using acetylthiocholine iodide as substrate measured over 60 secs by Ellman assay
[10] = target: Acetylcholinesterase (Anopheles gambiae) (UniProt Q869C3); experiment: Inhibition of recombinant Anopheles gambiae AChE1 expressed in sf9 insect cells at 1 mM using acetylthiocholine iodide as substrate measured over 60 secs by Ellman assay
[11] = system: Acetylcholinesterase (Anopheles gambiae), Q869C3 [G122S]; experiment: Inhibition of recombinant Anopheles gambiae AChE1 G122S mutant expressed in sf9 insect cells at 1 mM using acetylthiocholine iodide as substrate measured over 60 secs by Ellman assay
[12] = system: Anopheles gambiae; experiment: Insecticidal activity against five day old female adult Anopheles gambiae Kisumu assessed as mortality at 4.26 ug administered topically measured after 24 hrs relative to control; format: functional; procedure, shortened: as §3
[13] = system: Aedes aegypti; experiment: Insecticidal activity against topically dosed five day old female adult Aedes aegypti Mombasa assessed as mortality measured after 24 hrs; format: functional; procedure, shortened: as §3
[14] = system: Aedes aegypti; experiment: Insecticidal activity against five day old female adult Aedes aegypti Mombasa assessed as mortality at 4.26 ug administered topically measured after 24 hrs relative to control; format: functional; procedure, shortened: as §3
[15] = system: Aedes aegypti; experiment: Insecticidal activity against five day old female adult Aedes aegypti Mombasa assessed as mortality rate at 57.3 ng administered via micro-injection measured after 24 hrs relative to control; format: functional
Procedure, shortened: (§4)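 Test compounds were made up at 100 mM in acetone, then diluted in mosquito saline (5% acetone final; 4.3% for propoxur). 23 nl was injected into the thoracic cavity of anesthetized females. Negative control was saline with matching acetone. Mosquitoes were then given glucose. Mortality was read at 24 and 48 h, Abbott-corrected when control mortality exceeded 5%. Runs with control mortality ≥20% were discarded.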

[16] = system: Aedes aegypti; experiment: Insecticidal activity against five day old female adult Aedes aegypti Mombasa assessed as mortality rate at 57.3 ng administered via micro-injection measured after 48 hrs relative to control; format: functional; procedure, shortened: as §4
[17] = system: Aedes aegypti; experiment: Insecticidal activity against five day old female adult Aedes aegypti Mombasa assessed as mortality rate at 60.4 ng administered via micro-injection measured after 24 hrs relative to control; format: functional; procedure, shortened: as §4
[18] = system: Aedes aegypti; experiment: Insecticidal activity against five day old female adult Aedes aegypti Mombasa assessed as mortality rate at 60.4 ng administered via micro-injection measured after 48 hrs relative to control; format: functional; procedure, shortened: as §4
[19] = system: Aedes aegypti; experiment: Insecticidal activity against five day old female adult Aedes aegypti Mombasa assessed as mortality rate at 52.7 ng administered via micro-injection measured after 48 hrs relative to control; format: functional; procedure, shortened: as §4
[20] = system: Aedes aegypti; experiment: Insecticidal activity against five day old female adult Aedes aegypti Mombasa assessed as mortality rate at 52.7 ng administered via micro-injection measured after 24 hrs relative to control; format: functional; procedure, shortened: as §4
[21] = system: Aedes aegypti; experiment: Insecticidal activity against five day old female adult Aedes aegypti Mombasa assessed as mortality rate at 53.6 ng administered via micro-injection measured after 48 hrs relative to control; format: functional; procedure, shortened: as §4
[22] = system: Aedes aegypti; experiment: Insecticidal activity against five day old female adult Aedes aegypti Mombasa assessed as mortality rate at 53.6 ng administered via micro-injection measured after 24 hrs relative to control; format: functional; procedure, shortened: as §4
[23] = system: Aedes aegypti; experiment: Insecticidal activity against five day old female adult Aedes aegypti Mombasa assessed as mortality rate at 21 ng administered via micro-injection measured after 24 hrs relative to control; format: functional; procedure, shortened: as §4

Compound | IC50 [1] [µM] | IC50 [2] [µM] | IC50 [3] [µM] | Ratio IC50 [4] | Ratio IC50 [5] | IC50 [6] [µM] | further results
COc1ccc(-c2ccc(OCC(=O)NCCCN3CCN(C)CC3)cc2)cc1 | 16 | 25 | 190 | 7.6 | 7.6 | 33 | 
CNC(=O)Oc1cccc2c1OC(C)(C)O2 [BENDIOCARB] |  |  |  |  |  |  | LD50 [7]: 0.0018 µg
O=C(COc1ccc(I)cc1)NCCCN1CCCCC1 | 36 | 44 | 13 | 0.3 | 0.3 | 31 | 
O=C(COc1ccc(-c2ccccc2)cc1)N1CCC(N2CCOCC2)CC1 | > 200 | > 200 | 93 |  |  | > 200 | 
CCN1CCN(C2CCN(C(=O)COc3ccc(-c4ccc(OC)cc4)cc3)CC2)CC1 | 0.23 | 0.4 | 18 | 45 | 45 | 0.96 | 
CCN1CCN(CCCNC(=O)COc2ccc(I)cc2)CC1 | 72 | 43 | 87 | 1.2 | 1.2 | 95 | 
O=C(COc1ccc(-c2ccccc2)cc1)N1CCOCC1 |  |  |  |  |  |  | inhibition (INH) [8]: Not Active; inhibition [9]: inactive; inhibition [10]: inactive; inhibition [11]: inactive
CCN1CCN(C2CCN(C(=O)COc3ccc(-c4ccccc4F)cc3)CC2)CC1 | 0.22 | 0.24 | 19 | 79 | 79 | 0.71 | mortality [12]: 88%; LD50 [13]: 2.13 µg; mortality [14]: 75%; mortality [15]: 55%; mortality [16]: 56%
CCN1CCN(C(=O)COc2ccc(-c3ccccc3)cc2)CC1 | > 200 | > 200 | > 200 |  |  | > 200 | 
CCN1CCN(C2CCN(C(=O)COc3ccc(-c4ccc([N+](=O)[O-])cc4)cc3)CC2)CC1 | 0.11 | 0.08 | 2.1 | 19 | 19 | 0.13 | mortality [17]: 64%; mortality [18]: 69%; mortality [14]: 31%
CCN1CCN(CCCNC(=O)COc2ccc(-c3ccc(OC)cc3)cc2)CC1 | 3.8 | 5.8 | 110 | 19 | 19 | 20 | 
CCN1CCN(C2CCN(C(=O)COc3ccc4c(c3)CCC4=O)CC2)CC1 | 0.2 | 0.29 | 4.9 | 16 | 16 | 0.38 | mortality [19]: 64%; mortality [20]: 58%; mortality [14]: 50%
CN1CCN(C2CCN(C(=O)COc3ccc(-c4ccccc4)cc3)CC2)CC1 | 0.25 | 0.24 | 10 | 40 | 40 | 0.54 | mortality [21]: 66%; mortality [22]: 58%
CN1CCN(CCCNC(=O)COc2ccc(-c3ccccc3)cc2)CC1 | 12 | 13 | 115 | 8.8 | 8.8 | 39 | 
CCN1CCN(C2CCN(C(=O)COc3ccc(-c4ccccc4)cc3)CC2)CC1 | 0.22 |  |  |  |  |  | 
CN1CCN(CCCNC(=O)COc2ccc(I)cc2)CC1 | 112 | 114 | 138 | 1.2 | 1.2 | 128 | 
CNC(=O)Oc1ccccc1OC(C)C [PROPOXUR] |  |  |  |  |  |  | LD50 [7]: 0.0054 µg; mortality [23]: 85%
CCN1CCN(CCCNC(=O)COc2ccc(-c3ccccc3)cc2)CC1 | 3.3 | 3.5 | 113 | 32 | 32 | 16 | 
CCN1CCN(C2CCN(C(=O)COc3ccc(I)cc3)CC2)CC1 | 1.5 | 3.6 | 20 | 5.6 | 5.6 | 6.2 | 
COc1ccc(-c2ccc(OCC(=O)NCCCN3CCCCC3)cc2)cc1 | 3.9 | 4.5 | 14 | 3.1 | 3.1 | 5.2 | 
O=C(COc1ccc(-c2ccccc2)cc1)N1CCC(N2CCCCC2)CC1 | 4 | 3.8 | 4.6 | 1.2 | 1.2 | 4.2 | 
O=C(COc1ccc(-c2ccccc2)cc1)N1CCCCC1 |  |  |  |  |  |  | inhibition (INH) [8]: Not Active; inhibition [9]: inactive; inhibition [10]: inactive; inhibition [11]: inactive
O=C(COc1ccc(-c2ccccc2)cc1)NCCCN1CCCCC1 | 9.9 | 10 | 57 | 5.7 | 5.7 | 23 | 
